From ChEMBL document CHEMBL3745654, “N-Alkylated arylsulfonamides of (aryloxy)ethyl piperidines: 5-HT(7) receptor selectivity versus multireceptor profile” (Bioorg Med Chem, 2016)
Active and inactive are the calls of the source. The calls are words filed in the database; no cut-off is given here.

How the values were obtained:
[1] = target: 5-hydroxytryptamine receptor 7 (Homo sapiens, UniProt P34969); assay: Displacement of [3H]-5-CT from human 5-HT7B receptor expressed in HEK293 cells incubated for 1 hr; assay type: cell-based
5-hydroxytryptamine receptor 7, sequence (P34969 whole entry): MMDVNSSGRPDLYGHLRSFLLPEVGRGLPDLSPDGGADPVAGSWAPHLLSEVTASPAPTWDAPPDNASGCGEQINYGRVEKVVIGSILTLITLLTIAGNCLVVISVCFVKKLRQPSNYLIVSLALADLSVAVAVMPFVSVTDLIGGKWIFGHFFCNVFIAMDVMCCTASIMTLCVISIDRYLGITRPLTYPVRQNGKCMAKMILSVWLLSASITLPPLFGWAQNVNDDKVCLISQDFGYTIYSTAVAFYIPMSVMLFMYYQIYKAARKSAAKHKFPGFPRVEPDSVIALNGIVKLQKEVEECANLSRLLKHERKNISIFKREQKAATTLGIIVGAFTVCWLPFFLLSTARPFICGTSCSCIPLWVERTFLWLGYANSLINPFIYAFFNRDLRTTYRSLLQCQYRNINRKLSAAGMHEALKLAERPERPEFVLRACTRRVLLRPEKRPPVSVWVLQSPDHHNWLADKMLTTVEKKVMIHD
Method in brief: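 Membranes from HEK293 cells stably expressing human 5-HT7b receptor, with [3H]-5-CT (39.2 Ci/mmol). Buffer: 50 mM Tris-HCl, 4 mM MgCl2, pargyline, 0.1% ascorbate. Incubation 1 h at 37 °C, then rapid filtration and counting of filter radioactivity. Non-specific binding defined with 5-HT. Triplicates at 7–8 concentrations (10^-11 to 10^-4 M). Ki by Cheng–Prusoff.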

[2] = target: T1, 5-hydroxytryptamine receptor 1A (Homo sapiens, UniProt P08908); assay: Displacement of [3H]-8-OH-DPAT from human 5-HT1A receptor expressed in HEK293 cells incubated for 1 hr; assay type: cell-based
T1 sequence (P08908 whole entry): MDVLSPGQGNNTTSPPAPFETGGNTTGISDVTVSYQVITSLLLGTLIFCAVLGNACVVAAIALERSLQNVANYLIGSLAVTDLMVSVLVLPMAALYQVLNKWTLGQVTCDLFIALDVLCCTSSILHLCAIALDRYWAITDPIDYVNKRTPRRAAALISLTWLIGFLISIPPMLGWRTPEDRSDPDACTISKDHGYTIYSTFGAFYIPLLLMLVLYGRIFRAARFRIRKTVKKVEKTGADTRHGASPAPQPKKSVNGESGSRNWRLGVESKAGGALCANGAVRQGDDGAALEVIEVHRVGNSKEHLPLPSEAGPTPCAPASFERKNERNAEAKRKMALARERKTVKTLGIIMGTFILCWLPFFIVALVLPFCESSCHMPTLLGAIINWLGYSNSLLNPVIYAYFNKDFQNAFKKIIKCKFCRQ
Method in brief: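 Membranes from HEK293 cells stably expressing human 5-HT1A receptor, with [3H]-8-OH-DPAT (187 Ci/mmol). Buffer: 50 mM Tris-HCl, 0.1 mM EDTA, 4 mM MgCl2, pargyline, 0.1% ascorbate. Incubation 1 h at room temperature, then filtration. Non-specific binding defined with 5-HT. Triplicates at 7–8 concentrations. Ki by Cheng–Prusoff.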

[3] = target: 5-hydroxytryptamine receptor 2A (Homo sapiens, UniProt P28223); assay: Displacement of [3H]-ketanserin from human 5-HT2A receptor expressed in HEK293 cells incubated for 1 hr; assay type: cell-based
5-hydroxytryptamine receptor 2A, sequence (P28223 whole entry): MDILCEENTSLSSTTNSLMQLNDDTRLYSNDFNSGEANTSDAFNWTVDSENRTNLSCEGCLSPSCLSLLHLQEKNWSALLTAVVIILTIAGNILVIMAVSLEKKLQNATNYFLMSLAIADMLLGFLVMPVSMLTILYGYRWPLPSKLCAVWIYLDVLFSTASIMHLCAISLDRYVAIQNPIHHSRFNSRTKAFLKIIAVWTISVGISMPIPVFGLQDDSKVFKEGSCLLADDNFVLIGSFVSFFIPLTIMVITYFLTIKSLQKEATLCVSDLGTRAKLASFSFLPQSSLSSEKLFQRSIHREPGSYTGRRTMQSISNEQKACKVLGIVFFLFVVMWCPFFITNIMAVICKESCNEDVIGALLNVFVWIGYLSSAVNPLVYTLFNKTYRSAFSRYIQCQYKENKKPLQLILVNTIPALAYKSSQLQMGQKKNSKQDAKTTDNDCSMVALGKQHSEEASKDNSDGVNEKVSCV
Method in brief: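 Membranes from HEK293 cells stably expressing human 5-HT2A receptor, with [3H]-ketanserin (66.9 Ci/mmol). Incubation 1 h at 37 °C, then rapid filtration and counting. Triplicates at 7–8 concentrations (10^-11 to 10^-4 M). Ki by Cheng–Prusoff; means of at least three experiments.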

D(2) dopamine receptor = D(2) dopamine receptor (Homo sapiens, UniProt P14416); assay: Displacement of [3H]-Raclopride from human dopamine D2L receptor expressed in HEK293 cells incubated for 1 hr; assay type: cell-based
D(2) dopamine receptor, sequence (P14416 whole entry): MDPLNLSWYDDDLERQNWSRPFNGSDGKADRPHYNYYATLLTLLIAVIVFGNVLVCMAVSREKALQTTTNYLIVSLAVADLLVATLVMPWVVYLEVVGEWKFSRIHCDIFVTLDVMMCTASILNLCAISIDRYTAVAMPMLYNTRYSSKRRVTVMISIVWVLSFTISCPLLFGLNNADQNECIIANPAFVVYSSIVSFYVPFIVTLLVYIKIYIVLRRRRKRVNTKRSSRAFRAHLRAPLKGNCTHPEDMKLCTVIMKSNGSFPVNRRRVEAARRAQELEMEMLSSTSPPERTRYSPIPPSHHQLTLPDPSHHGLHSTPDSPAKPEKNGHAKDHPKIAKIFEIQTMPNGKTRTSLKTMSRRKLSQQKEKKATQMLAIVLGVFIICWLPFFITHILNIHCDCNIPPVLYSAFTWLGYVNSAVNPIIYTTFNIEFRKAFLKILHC
Method in brief: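 Membranes from HEK293 cells stably expressing human D2L receptor, with [3H]-raclopride (74.4 Ci/mmol). Buffer: Tris-HCl, EDTA, MgCl2, 120 mM NaCl, 5 mM KCl, 1.5 mM CaCl2, ascorbate. Incubation 1 h at 37 °C, then filtration. Non-specific binding defined with (+)butaclamol. Triplicates at 7–8 concentrations (10^-11 to 10^-4 M). Ki by Cheng–Prusoff.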

[4] = Drug metabolism in mouse liver microsomes assessed as retention time of N-dealkylated metabolite at 20 uM at pH 7.4 incubated for 15 mins by UPLC/MS analysis in presence of NADPH; assay type: ADME; conditions: pH 7.4, 0.25 h
Method in brief: (§1)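 Compound (20 µM) incubated with mouse liver microsomes (0.2 mg/ml) in 100 mM potassium phosphate, pH 7.4, 37 °C. Reaction started with NADPH-regenerating system; blank without NADPH run in parallel. Sampling at 5, 15, 30 and 60 min (some to 120 min), in duplicate. Levallorphan internal standard; UPLC/MS quantitation. t1/2 from ln % remaining vs time.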

[5] = Intrinsic clearance in mouse liver microsomes at 20 uM at pH 7.4 incubated for 15 mins by UPLC/MS analysis in presence of NADPH; assay type: ADME; conditions: read-out: CLH
[6] = Half life in mouse liver microsomes at 20 uM at pH 7.4 incubated for 15 mins by UPLC/MS analysis in presence of NADPH; assay type: ADME; method in brief: as §1
[7] = Metabolic stability in mouse liver microsomes assessed as retention time of compound at 20 uM at pH 7.4 incubated for 15 mins by UPLC/MS analysis in presence of NADPH; assay type: ADME; conditions: pH 7.4, 0.25 h; method in brief: as §1
[8] = Drug metabolism in mouse liver microsomes assessed as retention time of hydroxylated metabolite at 20 uM at pH 7.4 incubated for 15 mins by UPLC/MS analysis in presence of NADPH; assay type: ADME; conditions: pH 7.4, 0.25 h; method in brief: as §1
Mus musculus [9] = assay: Antidepressant-like activity in Swiss albino mouse assessed as reduction in immobility time at 10 mg/kg, ip dosed 30 mins before test measured after 6 mins by forced swim test; assay type: functional, organism-based
Method in brief: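 Male Swiss albino mice (22–26 g), 7–12/group, used once; drug suspended in 1% aqueous Tween 80 just before use, given ip 30 min before test. Blind observer. 6-min swim in a glass cylinder (25 × 10 cm) with 10 cm of water at 23–25 °C. Immobility timed over the final 4 min. Data as mean ± SEM; one-way ANOVA, then Bonferroni vs vehicle.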

Mus musculus [10] = assay: Toxicity in Swiss albino mouse assessed as effect on spontaneous locomotor activity at 10 mg/kg, ip dosed 30 mins before test measured after 2 to 6 mins; assay type: organism-based; conditions: in vivo
Method in brief: (§2)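 Swiss albino mice given reference drug ip 30 min before testing (citalopram in water; SB-269970 suspended in 1% aqueous Tween 80). Ambulation counted from 2 to 6 min in individual cages by activity monitor.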

Mus musculus [11] = assay: Antidepressant-like activity in Swiss albino mouse assessed as reduction in immobility time at 1.25 mg/kg, ip dosed 30 mins before test measured after 6 mins by forced swim test; assay type: functional, organism-based
Method in brief: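 Male Swiss albino mice (22–26 g), 7–12/group, used once; drug in distilled water, given ip 30 min before test. Observer blind to treatment. Mice swam 6 min in a glass cylinder (25 cm high, 10 cm diameter) holding 10 cm of water at 23–25 °C. Immobility (floating, only small head-keeping movements) was timed over the last 4 min. One-way ANOVA, then Bonferroni vs vehicle.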

Mus musculus [12] = assay: Toxicity in Swiss albino mouse assessed as effect on spontaneous locomotor activity at 1.25 mg/kg, ip dosed 30 mins before test measured after 2 to 6 mins; assay type: organism-based; conditions: in vivo; method in brief: as §2

Structure (SMILES) | Ki [1] [nM] | Ki [2] [nM] | Ki [3] [nM] | Ki (D(2) dopamine receptor) [nM] | other results
CC(C)c1ccccc1OCCN1CCC(N(C)S(=O)(=O)c2ccc(F)cc2)CC1 | 13 | 180 | 382 | 50 | 
CC(C)(C)c1ccccc1OCCN1CCC(N(CC2CC2)S(=O)(=O)c2ccc(F)cc2)CC1 | 53 | 14000 | 1330 | 160 | 
CC(C)c1ccccc1OCCN1CCC(N(C)S(=O)(=O)c2cnn(C)c2)CC1 | 10 | 346 | 121 | 46 | 
CN(C1CCN(CCOc2ccccc2C(C)(C)C)CC1)S(=O)(=O)c1ccccc1 | 70 | 2350 | 1250 | 360 | 
CC(C)c1ccccc1OCCN1CCC(N(C)S(=O)(=O)c2cccc(F)c2)CC1 | 18 | 190 | 230 | 45 | 
Cn1cc(S(=O)(=O)NC2CCN(CCOc3ccccc3-c3ccccc3)CC2)cn1 |  |  |  |  | Retention_time [4]: 3.85 min; microsomal CLint at 20 µM [5]: > 200 µL/min/mg; half-life at 20 µM [6]: < 20 min; Retention_time [7]: 4.45 min
CN(C1CCN(CCOc2ccccc2-c2ccccc2)CC1)S(=O)(=O)c1ccccc1 | 100 | 62 | 42 | 52 | 
O=S(=O)(c1ccc(F)cc1)N(CC1CC1)C1CCN(CCOc2ccccc2-c2ccccc2)CC1 | 18 | 342 | 70 | 37 | 
CC(C)c1ccccc1OCCN1CCC(N(CC2CC2)S(=O)(=O)c2cnn(C)c2)CC1 | 56 | 214 | 378 | 18 | 
CN(C1CCN(CCOc2ccccc2C(C)(C)C)CC1)S(=O)(=O)c1ccc(F)cc1 | 58 | 9050 | 1070 | 324 | 
Cn1cc(S(=O)(=O)NC2CCN(CCOc3ccccc3C(C)(C)C)CC2)cn1 |  |  |  |  | microsomal CLint at 20 µM [5]: > 200 µL/min/mg; half-life at 20 µM [6]: < 20 min; Retention_time [7]: 4.72 min; Retention_time [8]: 3.62 min
CC1CCN(CC[C@H]2CCCN2S(=O)(=O)c2cccc(O)c2)CC1 |  |  |  |  | Activity (Mus musculus [9]): Active; Activity (Mus musculus [10]): Non-toxic
CC(C)c1ccccc1OCCN1CCC(N(CC2CC2)S(=O)(=O)c2cccc(F)c2)CC1 | 56 | 158 | 429 | 15 | 
CN(C1CCN(CCOc2ccccc2-c2ccccc2)CC1)S(=O)(=O)c1ccc(F)cc1 | 5 | 30 | 69 | 54 | 
CN(C)CCCC1(c2ccc(F)cc2)OCc2cc(C#N)ccc21 (stereo not drawn) [CITALOPRAM] |  |  |  |  | Activity (Mus musculus [11]): Active; Activity (Mus musculus [12]): Non-toxic
CC(C)c1ccccc1OCCN1CCC(N(C)S(=O)(=O)c2ccccc2)CC1 | 9 | 140 | 264 | 60 | 
CN(C1CCN(CCOc2ccccc2C(C)(C)C)CC1)S(=O)(=O)c1cccc(F)c1 | 68 | 4510 | 1930 | 290 | 
CC(C)c1ccccc1OCCN1CCC(N(CC2CC2)S(=O)(=O)c2ccc(F)cc2)CC1 | 28 | 249 | 413 | 20 | 
